Sampled rows, rich in hits. Any-hit rate of the full collection: about 2.9%.
CHO parental Ca: counter-screen for OX1R antagonists: effect in parental CHO cells. parental CHO-K1, ATP-induced calcium, Fluo-8 fluorescence. inhibition, % at 5.6 µM. 0.63% of 330,000 active. AID 463079;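 active = inhibition above that plate's mean sample inhibition plus 3 SD, cut at about 26% in these data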
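Measured by: calcium-sensitive Fluo-8 fluorescence / Test system: CHO parental line / Controls: ATP-challenged DMSO wells low, unchallenged DMSO wells high / Measure: % inhibition / Compound: single nominal dose of 5.6 µM per compound / Replicates: single well per compound, no replicates / Reagent: ATP as calcium-mobilizing challenge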
OX1R antag-1: antagonists of human orexin 1 receptor (OX1R). O43613. OX1R-expressing cells, FRET antagonist read-out. inhibition, % at 6.6 µM. 1.8% of 330,000 active. AID 485270; in the data active = inhibition mostly above about 38%, no sharp cut-off; inactive = mostly below about 40%
Target sequence (O43613 whole entry, looked up): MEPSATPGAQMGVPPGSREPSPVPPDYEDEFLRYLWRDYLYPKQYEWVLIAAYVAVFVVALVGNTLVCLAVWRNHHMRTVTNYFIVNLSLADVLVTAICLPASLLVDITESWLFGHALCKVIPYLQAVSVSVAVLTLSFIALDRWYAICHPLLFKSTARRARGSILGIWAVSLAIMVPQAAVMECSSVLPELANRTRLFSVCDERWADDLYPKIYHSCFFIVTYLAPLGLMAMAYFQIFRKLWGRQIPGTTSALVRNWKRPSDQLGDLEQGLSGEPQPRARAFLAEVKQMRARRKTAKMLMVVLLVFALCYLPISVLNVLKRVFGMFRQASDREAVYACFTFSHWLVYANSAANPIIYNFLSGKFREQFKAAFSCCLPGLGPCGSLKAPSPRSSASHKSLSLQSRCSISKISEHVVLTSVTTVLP
CHO-K1 Ca PAM: M1 PAM counterscreen hit in parental CHO-K1 cells. AID 602247. activation, % at 3 µM. 0.02% of 360,000 active. ATP EC20, Fluo-8 calcium fluorescence; 0% at ATP EC20, 100% at ATP max;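 active = activation above the run cutoff, the mean activation of all test compounds plus 3 SD, cut at about 40% in these data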;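 also: peak over basal fluorescence ratio in a 140 s read after ATP addition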
CHO-K1 Ca antag: M1 antagonist counterscreen hit in parental CHO-K1 cells; ATP-induced calcium, Fluo-8 fluorescence; inhibition, % at 3 µM; 0.6% of 360,000 active; AID 602250;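 active = inhibition above a per-plate cutoff, the plate's mean sample inhibition plus 3 SD, cut at about 24% in these data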
M1 ag parental: counter-screen for M1 agonists: effect in parental CHO-K1 cells; Fluo-8 calcium fluorescence; scaled to maximal ATP response, vehicle zero; activation, % at 3 µM; 0.48% of 360,000 active; AID 602248; in the data active = activation above about 15%;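 also: untransfected CHO-K1 host cells lacking M1 receptor as counterscreen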
OX1R antag-2: antagonists of human orexin 1 receptor; AID 434989; O43613; CHO/OX1R cells, Fluo-8 calcium fluorescence, orexin A; 0.43% of 330,000 active; inhibition, % at 5 µM;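 active = inhibition above its plate's threshold, mean inhibition of all tested compounds on the plate plus 3 SD, cut at about 37% in these data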
A number is an active result; i = inactive; nt = not tested or not shown.

SMILES	CHO parental Ca	OX1R antag-1	CHO-K1 Ca PAM	CHO-K1 Ca antag	M1 ag parental	OX1R antag-2
N#CCC(=O)Nc1ccc(C(=O)OCC(=O)c2c[nH]c3ccccc23)cc1	i	39	i	i	i	i
N#C/C(=C/c1ccc(-c2ccc(S(N)(=O)=O)cc2)o1)C(=O)Nc1ccccc1	i	i	i	28.1	i	i
CCNc1c(NC(=O)c2cccs2)c(=O)oc2ccccc12	i	i	i	i	i	i
Cc1cc(NC2CCCCC2)nc(NCc2ccccc2)n1	36	i	i	i	15	i
CNC(=S)NNC(=O)c1cn(C)nc1C	i	i	i	24	i	i
COc1ccccc1NS(=O)(=O)c1cccc(NC(=O)Nc2ccc(Cl)cc2)c1	82	52	i	38	i	51
CC(C)(C)c1cc[n+](C2=C([O-])c3ccccc3C(=O)/C2=N\S(=O)(=O)c2cccs2)cc1	i	77	i	i	i	i
COc1ccc(S(=O)(=O)N2CCN(CC(=O)c3c(N)n(C)c(=O)n(C)c3=O)CC2)cc1OC	nt	nt	i	i	i	nt
CN1CCN(C(=O)/C(=C/c2ccc([N+](=O)[O-])cc2)NC(=O)c2ccccc2)CC1	i	i	i	i	i	i
CC(C)C(OC(=O)/C=C/c1ccc2c(c1)OCO2)C(=O)NC(N)=O (stereo not drawn)	i	i	i	i	i	i
CCN(CC)C(=O)CCNS(=O)(=O)c1ccc(C)cc1	i	i	i	28	i	i
Cc1cc(C(=O)COc2ccc(C#N)cc2)c(C)n1-c1ccc2c(c1)OCO2	i	i	i	32	i	i
CC(=O)Nc1ccc(NC(=O)C(C)OC(=O)c2cc(S(=O)(=O)N3CCOCC3)ccc2Cl)cc1 (stereo not drawn)	i	i	i	i	i	i
N=c1c(S(=O)(=O)c2ccc(Cl)cc2)cc2c(=O)n3ccccc3nc2n1CCN1CCOCC1	i	i	i	i	i	i
C=C1N(C)c2cc([N+](=O)[O-])c(N)cc2C1(C)C	i	56.3	i	i	i	i
CCCNC(=O)/C(C#N)=C1\N=C(NC(=O)c2cccs2)c2ccccc21	i	i	i	i	i	i
CCc1noc(C)c1C(=O)OCC(=O)Nc1nc(-c2ccc(F)c(F)c2)cs1	36	i	i	i	i	69
CCn1nc([N+](=O)[O-])c(C(C#N)c2nc3cc(C(F)(F)F)ccc3s2)c(Cl)c1=O (stereo not drawn)	i	62.0	i	i	i	i
Clc1ccccc1CNCc1ccncc1	i	i	i	i	i	i
Nc1ncc(Br)cc1S(=O)(=O)NCCC(=O)Nc1cccc(Cl)c1	i	i	i	i	i	i
O=C(NCc1ccco1)C1CCN(C(=O)c2ccc([N+](=O)[O-])cc2)CC1	i	53	i	i	i	i
COc1ccc(NS(=O)(=O)c2cn(C)c(=O)n(C)c2=O)cc1	i	i	i	i	i	i
Cc1ccc(C(=O)Nc2nnc(-c3ccco3)o2)cc1	i	i	i	i	i	i
COc1ccc(CCNCc2ccc(-c3ccccc3)cc2)cc1OC	nt	nt	i	i	i	nt
CCOC(=O)C1=CCN(S(=O)(=O)c2ccccc2C)C1c1ccccc1 (stereo not drawn)	nt	nt	i	26.1	i	nt
SMILES	CHO parental Ca	OX1R antag-1	CHO-K1 Ca PAM	CHO-K1 Ca antag	M1 ag parental	OX1R antag-2
CC(C(=O)Nc1ccc2c(c1)OCO2)c1ccc([N+](=O)[O-])cc1 (stereo not drawn)	i	i	i	i	i	i
CC(C)(C)C(=O)c1sc2nc(-c3cccs3)cc(C(F)(F)F)c2c1N	i	i	i	i	i	i
Nc1ccccc1Nc1ccncc1[N+](=O)[O-]	i	i	i	i	i	i
CN1C(=O)[C@H]2[C@@H](C3CC3)N3C(=O)CN(CC4CC4)C(=O)[C@@]3(C)[C@H]2C1=O	i	i	i	i	i	i
Cc1nc2ccc(NC(=O)c3ccccc3)cc2s1	i	i	i	i	i	i
O=C(O)c1ccc(Nc2cccc(F)c2)c([N+](=O)[O-])c1	i	i	i	i	i	i
COc1ccc(NC(=O)c2c(Nc3ccccc3)sc(C(=O)c3ccc(F)cc3)c2N)cc1	31.0	i	i	i	i	i
Cc1ccc(S(=O)(=O)/N=C2/C=C(C3C(=O)CC(C)(C)CC3=O)C(=O)c3ccccc32)cc1	i	63	i	i	i	i
